Consider 14 molecules from ChEMBL document CHEMBL2010780, “Pyridine Carboxamides: Potent Palm Site Inhibitors of HCV NS5B Polymerase” (ACS Med Chem Lett, 2010).

In data set [1] the test system is Hepatitis C virus genotype 4. The experiment in a line: Inhibition of Hepatitis C virus genotype 4 NS5B Cdelta21 polymerase up to 10 uM.
In data set [2] the test system is Hepatitis C virus. The experiment in a line: Ratio of IC50 for Hepatitis C virus genotype 1b Con1 NS5B Cdelta21 polymerase thumb site 2 M423T mutant to IC50 for Hepatitis C virus genotype 1b Con1 NS5B Cdelta21 polymerase. Details: species or system Hepacivirus hominis.
Data set [3] relates to Hepatitis C virus. Put plainly: Ratio of IC50 for Hepatitis C virus genotype 1b Con1 NS5B Cdelta21 polymerase palm site 1 M414T mutant to IC50 for Hepatitis C virus genotype 1b Con1 NS5B Cdelta21 polymerase. The arrangement: species or system Hepacivirus hominis.
Data set [4] concerns Hepacivirus hominis. Put plainly: Ratio of IC50 for Hepatitis C virus subtype 1a H77 NS5B Cdelta21 polymerase to IC50 for Hepatitis C virus genotype 1b Con1 NS5B Cdelta21 polymerase.
Data set [5] deals with Hepatitis C virus genotype 3. Put plainly: Inhibition of Hepatitis C virus genotype 3 NS5B Cdelta21 polymerase up to 10 uM.
Data set [6] relates to Hepatitis C virus. The experiment in a line: Ratio of IC50 for Hepatitis C virus genotype 1b Con1 NS5B Cdelta21 polymerase palm site 2 C316Y mutant to IC50 for Hepatitis C virus genotype 1b Con1 NS5B Cdelta21 polymerase. The arrangement: species or system Hepacivirus hominis.
The subject of data set [7] is Hepacivirus hominis. Put plainly: Ratio of IC50 for Hepatitis C virus subtype 1b BK NS5B Cdelta21 polymerase to IC50 for Hepatitis C virus genotype 1b Con1 NS5B Cdelta21 polymerase.
Data set [8] relates to Hepatitis C virus genotype 2. Put plainly: Inhibition of Hepatitis C virus genotype 2 NS5B Cdelta21 polymerase up to 10 uM.
The test system of data set [9] is Hepatitis C virus. The experiment in a line: Ratio of IC50 for Hepatitis C virus genotype 1b Con1 NS5B Cdelta21 polymerase palm site 1 G554D mutant to IC50 for Hepatitis C virus genotype 1b Con1 NS5B Cdelta21 polymerase. The arrangement: species or system Hepacivirus hominis.
The subject of data set [10] is Hepatitis C virus. The experiment in a line: Ratio of IC50 for Hepatitis C virus genotype 1b Con1 NS5B Cdelta21 polymerase palm site 2 C316N mutant to IC50 for Hepatitis C virus genotype 1b Con1 NS5B Cdelta21 polymerase. Details: species or system Hepacivirus hominis.
In data set [11] the test system is Hepatitis C virus. Put plainly: Ratio of IC50 for Hepatitis C virus genotype 1b Con1 NS5B Cdelta21 polymerase thumb site 1 P495L mutant to IC50 for Hepatitis C virus genotype 1b Con1 NS5B Cdelta21 polymerase. Details: species or system Hepacivirus hominis.
Data set [12] can be described thus: Cytotoxicity against human HuH7 cells after 3 days by MTS assay. It is filed as cell-based, Huh-7. The essentials:
(§1)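 Each value is the mean of duplicate experiments run on two separate weighings of compound.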

A short description of data set [13]: Inhibition of Hepatitis C virus genotype 1b Con1 NS5B Cdelta21 polymerase assessed as incorporation of [33P]-CTP into heteropolymer RNA template after 2 hrs. Details: species or system Hepacivirus hominis. As to conditions: Con1, 2 h. The essentials:
as §1

Data set [14] concerns Hepatitis C virus. The experiment in a line: Antiviral activity against Hepatitis C virus genotype 1b Con1 infected in human HuH7 cells assessed as inhibition of viral RNA replication after 3 by real time PCR analysis. It is filed as functional, organism-based, Hepacivirus hominis, Huh-7. The procedure, abridged: as §1
Data set [15] has as its system Hepatitis C virus. The experiment in a line: Inhibition of Hepatitis C virus genotype 1b Con1 NS5B Cdelta21 polymerase-mediated RNA synthesis at initiation phase after 15 mins by primer extension assay. Conditions: Hepacivirus hominis.
Data set [16] is described as follows: Ratio of CC50 for human HuH7 cells to EC50 for Hepatitis C virus genotype 1b Con1. The arrangement: species or system Huh-7.
Data set [17] deals with Hepatitis C virus. Put plainly: Inhibition of Hepatitis C virus genotype 1b Con1 NS5B Cdelta21 polymerase-mediated RNA synthesis at elongation phase after 22 hrs by single round elongation assay. Conditions: Hepacivirus hominis. The procedure, abridged: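 Single-cycle assay measuring elongation from NS5B enzyme–primer–template complexes that were preformed before elongation.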

The mark [18] stands for this setting: Hepatitis C virus, Con1, Huh-7, read-out: EC50.

Calls of active or inactive are those of the source. No cut-off for these calls is given here.

As to `CC(C)(C)CC[C@@]1(C)CC(C2=NS(=O)(=O)c3cc(NS(C)(=O)=O)ccc3N2)=C(O)c2ccccc21`, the inhibition entry in data set [1], in [5] and in data set [8] was “inactive” each time. For the same molecule, the “Ratio IC50” value was determined as 1 in data set [2]; 1 in [3]; 1 in data set [4]; 3 in [6]; 1 in data set [7]; 100 in [9]. Also, the “Ratio IC50” value in data set [10] and in data set [11] was 1 throughout.

In the case of `Cc1ncccc1C(=O)Nc1ccc(C(C)C)cc1N1CCN(c2ncnc3[nH]ccc23)CC1`, the inhibition result in data set [1], in data set [5] and in [8] was “inactive” throughout. The “Ratio IC50” value is 1 in data set [2]; 27 in data set [3]; 270 in [4]; above 300 in data set [6]; 27 in data set [7]; 8 in data set [9]. Further, the “Ratio IC50” value in data set [10] is on record as 4; in data set [11] it was 1. The CC50 at 72 h in data set [12] was above 10 µM. For the same molecule, the IC50 in data set [13] stood at 0.032 µM. Moreover, in data set [14] (setting [18]), the EC50 was determined as 3 µM.

For `CNC(=O)c1c(-c2ccc(F)cc2)oc2cc(N(CCO)S(C)(=O)=O)c(C3CC3)cc12` [NESBUVIR], the inhibition result in [1], in [5] and in data set [8] was “inactive” throughout. The “Ratio IC50” value in data set [2] was determined as 1; in data set [3], 1.5; in data set [4], 1; in data set [6], 50; in data set [7], 6; in [9], 1. The results for the “Ratio IC50” value in data set [10] and in [11] were 3 and 1, respectively.

As for `Cc1ncccc1C(=O)Nc1ccc(C(C)C)cc1N1CCN(c2ncnc3ccsc23)CC1`, the inhibition entry in data set [1], in [5], in data set [8] and in data set [17] was “inactive” each time. In addition, the “Ratio IC50” value is 1 in data set [2]; 21 in [3]; 140 in data set [4]; above 300 in data set [6]; 14 in data set [7]; 4 in [9]. Besides, the “Ratio IC50” value is reported as 3 in data set [10] and 1 in data set [11]. Moreover, the inhibition result in [15] is “Active”. In data set [12], this molecule came in with a CC50 at 72 h of 15 µM. For the same molecule, the “Ratio CC50/EC50” value in [16] is given as above 20. The IC50 in [13] came out at 0.014 µM. The EC50 in data set [14] (setting [18]) turned out to be 0.7 µM.

As to `Cc1ncccc1C(=O)Nc1ccc(C(C)C)cc1N1CCN(c2cnccn2)CC1`, in [12], it took 22 µM to reach half-maximal cytotoxicity (CC50 at 72 h). Further, the “Ratio CC50/EC50” value in [16] was 10. The IC50 in data set [13] was 0.52 µM. Also, in [14] (setting [18]), the EC50 worked out at 2.8 µM.

As for `CC(C)c1ccc(NC(=O)c2cccnc2)c(N2CCN(c3cncc(C4CC4)n3)CC2)c1`, the midpoint of cytotoxicity in [12], the CC50 at 72 h, lay at 1 µM. The IC50 in data set [13] turned out to be 1 µM. Besides, the EC50 entry in data set [14] (huh-7) is listed as “ND(toxic)”.

On to `CC(C)c1ccc(NC(=O)c2cccnc2)c(N2CCN(c3ccccn3)CC2)c1`, for which, in data set [12], the CC50 at 72 h is above 50 µM. Besides, the IC50 in [13] was 7.3 µM. Also, the EC50 in data set [14] (setting [18]) was above 50 µM.

In data set [12], `Cc1ncsc1C(=O)Nc1ccc(C(C)C)cc1N1CCN(c2cnccn2)CC1` came in with a CC50 at 72 h of 25 µM. For the same molecule, in [13], the IC50 was determined as 0.58 µM. The EC50 result in data set [14] (huh-7) was “ND(toxic)”.

With `Cc1csc(N2CCN(c3cc(C(C)C)ccc3NC(=O)c3cccnc3)CC2)n1`, the CC50 at 72 h in data set [12] came out at 27 µM. The IC50 in data set [13] worked out at 3.9 µM. Besides, the EC50 in [14] (setting [18]) stood at 6 µM.

`CC(C)c1ccc(NC(=O)c2cccnc2)c(N2CCN(c3nccs3)CC2)c1` displayed a CC50 at 72 h in data set [12] above 50 µM. For the same molecule, the IC50 in data set [13] turned out to be 2.5 µM. The EC50 in [14] (setting [18]) is above 50 µM.

For the molecule `CC(C)c1ccc(NC(=O)c2cccnc2-c2ccccc2)c(N2CCN(c3cnccn3)CC2)c1`, in [12], the CC50 at 72 h is 15 µM. Further, the IC50 in [13] is above 200 µM. In addition, in data set [14] (huh-7), the EC50 result was “ND(toxic)”.

The molecule `CC(C)c1ccc(NC(=O)c2ccsc2)c(N2CCN(c3cnccn3)CC2)c1` came in with a CC50 at 72 h in data set [12] of 28 µM. Also, in [13], the IC50 was determined as 7 µM. In addition, the EC50 in [14] (setting [18]) is 6.5 µM.

In data set [12], `Cc1cncc(N2CCN(c3cc(C(C)C)ccc3NC(=O)c3cccnc3)CC2)n1` returned a CC50 at 72 h of 23 µM. Also, in data set [13], the IC50 was 0.5 µM. Also, in data set [14] (huh-7), the EC50 entry was “ND(toxic)”.

The molecule `Cc1ccc(C(=O)Nc2ccc(C(C)C)cc2N2CCN(c3cnccn3)CC2)cn1` returned a half-maximal cytotoxic concentration (CC50) at 72 h in data set [12] of 11 µM. The IC50 in data set [13] was 14 µM. Besides, the EC50 entry in [14] (huh-7) is given as “ND(toxic)”.
